Laboratory results as given in ChEMBL document CHEMBL1121429, “Soft drugs. 1. Labile quaternary ammonium salts as soft antimicrobials” (J Med Chem, 1980).

What was measured:
Streptococcus pyogenes [1] = assay: Sterilization time for contact germicidal efficiency (CGE) of salt was tested against at Streptococcus pyogenes at pH 7.0, concentration 1035.9 ppm; assay type: functional
Procedure, shortened: (§1)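 Streptococcus pyogenes ATCC 19615 overnight culture, 5 × 10^6 cfu/mL; 0.2 mL into 5 mL test solution of salt in buffer, left 30 min at room temperature beforehand. At timed intervals (0.5 to 30 min), a 3-mm loop was transferred to sterile nutrient broth and incubated at 37 °C for 7 days. Sterilization time is the shortest interval without growth; buffer-only and viability controls were run.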

Staphylococcus aureus [2] = assay: Sterilization time for contact germicidal efficiency (CGE) of salt was tested against Staphylococcus aureus at pH 7.0, concentration 1035.9 ppm; assay type: functional
Procedure, shortened: (§2)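 Test solutions of the quaternary salt in buffer stood 30 min at room temperature. 0.2 mL of overnight broth culture was added to 5 mL of solution. Inocula: S. aureus ATCC 6538 6-8 × 10^6 cfu/mL, P. aeruginosa ATCC 9027 12-13 × 10^6/mL, S. pyogenes ATCC 19615 5 × 10^6 cfu/mL. At 0.5-30 min intervals a loop was subcultured into nutrient broth and incubated 7 days at 37 °C. Sterilization time is the first interval giving no growth.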

Pseudomonas aeruginosa [3] = assay: Sterilization time for contact germicidal efficiency (CGE) of salt was tested against at Pseudomonas aeruginosa at pH 7.0, concentration 1035.9 ppm; assay type: functional; procedure, shortened: as §2
Salmonella typhimurium [4] = assay: (§3) Minimum inhibitory concentration of salt was tested against Salmonella Typhimurium […] at 0.1 M NaH2PO4 adjusted to pH 7.0; assay type: functional; details: Salmonella enterica
Procedure, shortened: (§4)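 Bacteria grown 18-20 h at 37 °C in tryptose phosphate broth, adjusted to OD650 0.01, then diluted into double-strength medium to about 2 × 10^5 viable organisms/mL. Compound in 0.1 M NaH2PO4 pH 7.0 was serially twofold diluted into sterile water and added 1:1 to the cultures. MIC read after 18-20 h at 37 °C, with viability, sterility and buffer controls.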

Streptococcus pyogenes [5] = assay: Sterilization time for contact germicidal efficiency (CGE) of salt was tested against at Streptococcus pyogenes at pH 6.0, concentration 1016 ppm; assay type: functional; procedure, shortened: as §1
Pseudomonas aeruginosa [6] = assay: Sterilization time for contact germicidal efficiency (CGE) of salt was tested against at Pseudomonas aeruginosa at pH 7.0, concentration 896.0 ppm; assay type: functional; procedure, shortened: as §2
Streptococcus pyogenes [7] = assay: Sterilization time for contact germicidal efficiency (CGE) of salt was tested against at Streptococcus pyogenes at pH 8.0, concentration 1013 ppm; assay type: functional; procedure, shortened: as §1
Pseudomonas aeruginosa [8] = assay: Sterilization time for contact germicidal efficiency (CGE) of salt was tested against at Pseudomonas aeruginosa at pH 8.0, concentration 1013 ppm; assay type: functional
Procedure, shortened: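 Pseudomonas aeruginosa ATCC 9027 overnight broth culture (12-13 × 10^6 organisms/mL); 0.2 mL added to 5 mL buffered salt solution held 30 min at room temperature. At intervals from 0.5 to 30 min, a 3-mm loop was subcultured into nutrient broth and incubated at 37 °C for 7 days. Sterilization time is the shortest interval whose subculture gave no growth.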

Streptococcus pyogenes [9] = assay: Sterilization time for contact germicidal efficiency (CGE) of salt was tested against at Streptococcus pyogenes at pH 7.0, concentration 1010 ppm; assay type: functional; procedure, shortened: as §1
Pseudomonas aeruginosa [10] = assay: Sterilization time for contact germicidal efficiency (CGE) of salt was tested against at Pseudomonas aeruginosa at pH 7.0, concentration 1010 ppm; assay type: functional; procedure, shortened: as §2
Staphylococcus aureus [11] = assay: Sterilization time for contact germicidal efficiency (CGE) of salt was tested against Staphylococcus aureus at pH 7.0, concentration 896.0 ppm; assay type: functional; procedure, shortened: as §2
Streptococcus pyogenes [12] = assay: Sterilization time for contact germicidal efficiency (CGE) of salt was tested against at Streptococcus pyogenes at pH 7.0, concentration 896.0 ppm; assay type: functional; procedure, shortened: as §1
Pseudomonas aeruginosa [13] = assay: Sterilization time for contact germicidal efficiency (CGE) of salt was tested against at Pseudomonas aeruginosa at pH 6.0, concentration 1016 ppm; assay type: functional; procedure, shortened: as §2
Staphylococcus aureus [14] = assay: Sterilization time for contact germicidal efficiency (CGE) of salt was tested against at Staphylococcus aureus at pH 8.0, concentration 1013 ppm; assay type: functional
Procedure, shortened: (§5)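 Staphylococcus aureus ATCC 6538, overnight broth culture at 6-8 × 10^6 cfu/mL; 0.2 mL inoculated into 5 mL of buffered quaternary salt solution pre-held 30 min at room temperature. Loop subcultures (3 mm) taken at 0.5-30 min intervals into nutrient broth, incubated at 37 °C for 7 days and read daily. The endpoint is the earliest time giving a growth-free subculture.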

Pseudomonas aeruginosa [15] = assay: Minimum inhibitory concentration of salt was tested against Pseudomonas aeruginosa at 0.1 M NaH2PO4 adjusted to pH 7.0; assay type: functional
Streptococcus pyogenes [16] = assay: Sterilization time for contact germicidal efficiency (CGE) of salt was tested against at Streptococcus pyogenes at pH 7.0, concentration 1010.9 ppm; assay type: functional; procedure, shortened: as §1
Staphylococcus aureus [17] = assay: Sterilization time for contact germicidal efficiency (CGE) of salt was tested against at Staphylococcus aureus at pH 7.0, concentration 1010 ppm; assay type: functional; procedure, shortened: as §5
Staphylococcus aureus [18] = assay: Sterilization time for contact germicidal efficiency (CGE) of salt was tested against at Staphylococcus aureus at pH 6.0, concentration 1016 ppm; assay type: functional; procedure, shortened: as §5
Staphylococcus aureus [19] = assay: Sterilization time for contact germicidal efficiency (CGE) of salt was tested against Staphylococcus aureus at pH 7.0, concentration 1010.9 ppm; assay type: functional; procedure, shortened: as §2
Pseudomonas aeruginosa [20] = assay: Sterilization time for contact germicidal efficiency (CGE) of salt was tested against at Pseudomonas aeruginosa at pH 7.0, concentration 1010.9 ppm; assay type: functional; procedure, shortened: as §2
[21] = Toxicity of the salt was tested on white swiss male mice after oral administration; assay type: organism-based; details: mouse, in vivo
Procedure, shortened: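 Male White Swiss mice (MCR-ICR), 20-23 g, 10-20 per dose, dosed orally. At higher doses the salt was given in 0.8% NaCl brought to pH 5.84 with sodium bicarbonate. LD50 was calculated by Litchfield–Wilcoxon.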

Staphylococcus aureus [22] = assay: Sterilization time for contact germicidal efficiency (CGE) of salt was tested against Staphylococcus aureus at pH 7.0, concentration 1038.7 ppm; assay type: functional
Staphylococcus aureus [23] = assay: Sterilization time for contact germicidal efficiency (CGE) of salt was tested against at Staphylococcus aureus at pH 6.0, concentration 1018 ppm; assay type: functional
Streptococcus pyogenes [24] = assay: Sterilization time for contact germicidal efficiency (CGE) of salt was tested against at Streptococcus pyogenes at pH 7.0, concentration 936.0 ppm; assay type: functional
Staphylococcus aureus [25] = assay: Sterilization time for contact germicidal efficiency (CGE) of salt was tested against at Staphylococcus aureus at pH 8.0, concentration 1018 ppm; assay type: functional
Pseudomonas aeruginosa [26] = assay: Sterilization time for contact germicidal efficiency (CGE) of salt was tested against at Pseudomonas aeruginosa at pH 7.0, concentration 1038.7 ppm; assay type: functional
Staphylococcus aureus [27] = assay: Sterilization time for contact germicidal efficiency (CGE) of salt was tested against Staphylococcus aureus at pH 7.0, concentration 936.0 ppm; assay type: functional
Pseudomonas aeruginosa [28] = assay: Sterilization time for contact germicidal efficiency (CGE) of salt was tested against at Pseudomonas aeruginosa at pH 6.0, concentration 1018 ppm; assay type: functional
Streptococcus pyogenes [29] = assay: Sterilization time for contact germicidal efficiency (CGE) of salt was tested against at Streptococcus pyogenes at pH 7.0, concentration 1038.7 ppm; assay type: functional
Pseudomonas aeruginosa [30] = assay: Sterilization time for contact germicidal efficiency (CGE) of salt was tested against at Pseudomonas aeruginosa at pH 8.0, concentration 1018 ppm; assay type: functional
Streptococcus pyogenes [31] = assay: Sterilization time for contact germicidal efficiency (CGE) of salt was tested against at Streptococcus pyogenes at pH 6.0, concentration 1018 ppm; assay type: functional
Streptococcus pyogenes [32] = assay: Sterilization time for contact germicidal efficiency (CGE) of salt was tested against at Streptococcus pyogenes at pH 7.0, concentration 1039 ppm; assay type: functional
Streptococcus pyogenes [33] = assay: Sterilization time for contact germicidal efficiency (CGE) of salt was tested against at Streptococcus pyogenes at pH 8.0, concentration 1018 ppm; assay type: functional
Staphylococcus aureus [34] = assay: Sterilization time for contact germicidal efficiency (CGE) of salt was tested against at Staphylococcus aureus at pH 7.0, concentration 1039 ppm; assay type: functional
Pseudomonas aeruginosa [35] = assay: Sterilization time for contact germicidal efficiency (CGE) of salt was tested against at Pseudomonas aeruginosa at pH 7.0, concentration 1039 ppm; assay type: functional
Pseudomonas aeruginosa [36] = assay: Sterilization time for contact germicidal efficiency (CGE) of salt was tested against at Pseudomonas aeruginosa at pH 7.0, concentration 936.0 ppm; assay type: functional
[37] = Toxicity of the salt was tested on white swiss male mice after intraperitoneal administration; assay type: organism-based; details: mouse, in vivo, ip
Procedure, shortened: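 Male White Swiss mice (MCR-ICR), 20-23 g, 10-20 per dose. Salt given in isotonic NaCl, pH 7.0 (adjusted with sodium bicarbonate). LD50 with confidence limits was calculated by Litchfield–Wilcoxon.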

Staphylococcus aureus [38] = assay: Sterilization time for contact germicidal efficiency (CGE) of salt was tested against at Staphylococcus aureus at pH 7.0, concentration 1026 ppm; assay type: functional
Streptococcus pyogenes [39] = assay: Sterilization time for contact germicidal efficiency (CGE) of salt was tested against at Streptococcus pyogenes at pH 8.0, concentration 1008 ppm; assay type: functional
Streptococcus pyogenes [40] = assay: Sterilization time for contact germicidal efficiency (CGE) of salt was tested against at Streptococcus pyogenes at pH 7.0, concentration 1026 ppm; assay type: functional
Streptococcus pyogenes [41] = assay: Sterilization time for contact germicidal efficiency (CGE) of salt was tested against at Streptococcus pyogenes at pH 6.0, concentration 1009 ppm; assay type: functional
Staphylococcus aureus [42] = assay: Sterilization time for contact germicidal efficiency (CGE) of salt was tested against at Staphylococcus aureus at pH 8.0, concentration 1008 ppm; assay type: functional
Pseudomonas aeruginosa [43] = assay: Sterilization time for contact germicidal efficiency (CGE) of salt was tested against at Pseudomonas aeruginosa at pH 7.0, concentration 1026 ppm; assay type: functional
Staphylococcus aureus [44] = assay: Sterilization time for contact germicidal efficiency (CGE) of salt was tested against Staphylococcus aureus at pH 7.0, concentration 1026 ppm; assay type: functional
Staphylococcus aureus [45] = assay: Sterilization time for contact germicidal efficiency (CGE) of salt was tested against at Staphylococcus aureus at pH 6.0, concentration 1009 ppm; assay type: functional
Pseudomonas aeruginosa [46] = assay: Sterilization time for contact germicidal efficiency (CGE) of salt was tested against at Pseudomonas aeruginosa at pH 8.0, concentration 1008 ppm; assay type: functional
Streptococcus pyogenes [47] = assay: Minimum inhibitory concentration of salt was tested against Streptococcus pyogenes aureus at 0.1 M NaH2PO4 adjusted to pH 7.0; assay type: functional
Pseudomonas aeruginosa [48] = assay: Sterilization time for contact germicidal efficiency (CGE) of salt was tested against at Pseudomonas aeruginosa at pH 6.0, concentration 1009 ppm; assay type: functional
Staphylococcus aureus [49] = assay: Minimum inhibitory concentration of salt was tested against Staphylococcus aureus aureus at 0.1 M NaH2PO4 adjusted to pH 7.0; assay type: functional; procedure, shortened: as §4
Salmonella typhimurium [50] = assay: as §3; assay type: functional; details: Salmonella enterica; remark: listed apart in the source
Bacillus subtilis = assay: Minimum inhibitory concentration of salt was tested against Bacillus subtilis at 0.1 M NaH2PO4 adjusted to pH 7.0; assay type: functional

Compound: CCCCCCCC(=O)OC[n+]1ccccc1.[Cl-]
- Time (Streptococcus pyogenes [1]): >30 min
- Time (Staphylococcus aureus [2]): >30 min
- Time (Pseudomonas aeruginosa [3]): >30 min
- MIC (Salmonella typhimurium [4]): 1060 µg/mL

Compound: CCCCCCCCCCCC(=O)OC[n+]1ccccc1.[Cl-]
- Time (Streptococcus pyogenes [5]): 0.5 min
- Time (Pseudomonas aeruginosa [6]): 0.5 min
- Time (Streptococcus pyogenes [7]): 7 min
- Time (Pseudomonas aeruginosa [8]): 2 min
- Time (Streptococcus pyogenes [9]): 0.5 min
- Time (Pseudomonas aeruginosa [10]): 0.5 min
- Time (Staphylococcus aureus [11]): 0.5 min
- Time (Streptococcus pyogenes [12]): 0.5 min
- Time (Pseudomonas aeruginosa [13]): 0.5 min
- Time (Staphylococcus aureus [14]): 0.5 min
- MIC (Pseudomonas aeruginosa [15]): 512 µg/mL
- Time (Streptococcus pyogenes [16]): 0.5 min
- Time (Staphylococcus aureus [17]): 0.5 min
- Time (Staphylococcus aureus [18]): 1 min
- Time (Staphylococcus aureus [19]): 0.5 min
- Time (Pseudomonas aeruginosa [20]): 0.5 min

Compound: CCCCCCCCCCCCCCCC[n+]1ccccc1.[Cl-]
- LD50 [21]: 108 mg/kg
- Time (Staphylococcus aureus [22]): 0.5 min
- Time (Staphylococcus aureus [23]): 0.5 min
- Time (Streptococcus pyogenes [24]): 0.5 min
- Time (Staphylococcus aureus [25]): 0.5 min
- Time (Pseudomonas aeruginosa [26]): 0.5 min
- Time (Staphylococcus aureus [27]): 0.5 min
- Time (Pseudomonas aeruginosa [28]): 0.5 min
- Time (Streptococcus pyogenes [29]): 0.5 min
- Time (Pseudomonas aeruginosa [30]): 0.5 min
- Time (Streptococcus pyogenes [31]): 0.5 min
- Time (Streptococcus pyogenes [32]): 0.5 min
- Time (Streptococcus pyogenes [33]): 0.5 min
- Time (Staphylococcus aureus [34]): 0.5 min
- Time (Pseudomonas aeruginosa [35]): 0.5 min
- Time (Pseudomonas aeruginosa [36]): 0.5 min
- LD50 [37]: 10 mg/kg

Compound: CCCCCCCCCCCC(=O)OC[N+]12CCN(CC1)CC2.[Cl-]
- Time (Staphylococcus aureus [38]): 0.5 min
- Time (Streptococcus pyogenes [39]): 3 min
- Time (Streptococcus pyogenes [40]): 0.5 min
- Time (Streptococcus pyogenes [41]): 0.5 min
- Time (Staphylococcus aureus [42]): 0.5 min
- Time (Pseudomonas aeruginosa [43]): 3 min
- MIC (Pseudomonas aeruginosa [15]): 1050 µg/mL
- Time (Staphylococcus aureus [44]): 0.5 min
- Time (Staphylococcus aureus [45]): 7 min
- Time (Pseudomonas aeruginosa [46]): 4 min
- MIC (Streptococcus pyogenes [47]): 32.8 µg/mL
- Time (Pseudomonas aeruginosa [48]): 0.5 min
- MIC (Staphylococcus aureus [49]): 65.5 µg/mL
- MIC (Salmonella typhimurium [50]): 524 µg/mL
- MIC (Bacillus subtilis): 32.8 µg/mL
